Assay results reported in PMC6637745 (Journal of medicinal chemistry, 2018).

Legend:
NOP = NOP (Homo sapiens, UniProt P41146); test: NIMH-PDSP binding affinity panel
5-HT1A-1E = test: NIMH-PDSP binding affinity panel; conditions: read-out: affinity
β1–3 = test: NIMH-PDSP binding affinity panel; conditions: read-out: affinity
Na + channel = test: NIMH-PDSP binding affinity panel; conditions: read-out: affinity
Ca+ channel = test: NIMH-PDSP binding affinity panel; conditions: read-out: affinity
SERT = SERT (Homo sapiens, UniProt P31645); test: NIMH-PDSP binding affinity panel
[1] = rodents, blood; cited from earlier work
NK (neurokinin) = test: NIMH-PDSP binding affinity panel; conditions: read-out: affinity
[2] = biological target: all other tested biogenic brain receptors, transporters, enzymes, and protein targets; test: NIMH-PDSP binding affinity panel; conditions: all other tested targets except H4R and σ1R
DOR = DOR (Homo sapiens, UniProt P41143); test: NIMH-PDSP binding affinity panel
mGluR = test: NIMH-PDSP binding affinity panel; conditions: read-out: affinity, metabotropic glutamate receptors
VMAT 1,2 = test: NIMH-PDSP binding affinity panel; conditions: read-out: affinity; VMAT 1,2, vesicular monoamine transporter
[3] = over 100 cancer patients including GBM; cited from earlier work
M (muscarinic) = test: NIMH-PDSP binding affinity panel; conditions: read-out: affinity
cancer animal models = conditions: variety of cancer animal models; cited from earlier work
5-HT3-7 = test: NIMH-PDSP binding affinity panel; conditions: read-out: affinity
NT (neurotrophin) = test: NIMH-PDSP binding affinity panel; conditions: read-out: affinity
KA (kainate) = test: NIMH-PDSP binding affinity panel; conditions: read-out: affinity
CB1, CB2 = test: NIMH-PDSP binding affinity panel; conditions: read-out: affinity; CB1, CB2 cannabinoid
A (adenosine) = test: NIMH-PDSP binding affinity panel; conditions: read-out: affinity
NMΔA = test: NIMH-PDSP binding affinity panel; conditions: read-out: affinity
α2A-2C = test: NIMH-PDSP binding affinity panel; conditions: read-out: affinity
5-HT2A-2C = test: NIMH-PDSP binding affinity panel; conditions: read-out: affinity
MDR1 = MDR1 (Homo sapiens, UniProt P08183); test: NIMH-PDSP binding affinity panel
smoothened = smoothened (Homo sapiens, UniProt Q99835); test: NIMH-PDSP binding affinity panel
oxytocin = oxytocin (Homo sapiens, UniProt P30559); test: NIMH-PDSP binding affinity panel
α1A-1C = test: NIMH-PDSP binding affinity panel; conditions: read-out: affinity
DAT = DAT (Homo sapiens, UniProt Q01959); test: NIMH-PDSP binding affinity panel
H1 = H1 (Homo sapiens, UniProt P35367); test: NIMH-PDSP binding affinity panel
KOP = KOP (Homo sapiens, UniProt P41145); test: NIMH-PDSP binding affinity panel
HERG = HERG (Homo sapiens, UniProt Q12809); test: NIMH-PDSP binding affinity panel
PKC = test: NIMH-PDSP binding affinity panel; conditions: read-out: affinity, protein kinase C
PBR = PBR (Homo sapiens, UniProt P30536); test: NIMH-PDSP binding affinity panel
D1-D5 = test: NIMH-PDSP binding affinity panel; conditions: read-out: affinity; D1-D5 dopamine
GABA = test: NIMH-PDSP binding affinity panel; conditions: read-out: affinity
[4] = biological target: EP (prostanoid receptors); test: NIMH-PDSP binding affinity panel; conditions: read-out: affinity
NET = NET (Homo sapiens, UniProt P23975); test: NIMH-PDSP binding affinity panel
AMPA = test: NIMH-PDSP binding affinity panel; conditions: read-out: affinity
I = test: NIMH-PDSP binding affinity panel; conditions: read-out: affinity
BZP (benzodiazepine) = test: NIMH-PDSP binding affinity panel; conditions: read-out: affinity
σ2 = σ2 (Homo sapiens, UniProt Q5BJF2); test: NIMH-PDSP binding affinity panel
brain MT [5] = test: microPET imaging in mice, baseline and blocking; assay type: in vivo, athymic nude male mice
In short: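 Mice were anaesthetised and transmission-scanned on a Trifoil PET/CT. The [11C] tracer (50 ± 10 μCi) was given by tail vein, followed by 60 min dynamic acquisition. Images were reconstructed with attenuation correction, Fourier rebinning and filtered back-projection, and summed over 0–60 min. In blocking scans, unlabelled test compound (5 mg/kg iv) was given before the tracer, with n = 3.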

[6] = Baseline ex vivo biodistribution; assay type: in vivo, male white mice; conditions: mouse brain, followed by gradual washout
MT = test: Blocking biodistribution with cold MPC-6827; assay type: in vivo, male white mice
In short: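 This was a blocking biodistribution. Unlabelled test compound (5 mg/kg iv) was given 20 min before tail-vein injection of the [11C] tracer at 100 ± 20 μCi in 10% ethanol–saline, with no anaesthesia. Tissues were harvested at 30 min, gamma-counted and expressed as %ID/g, with n = 3. Specific binding was taken from blocked versus baseline uptake.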

[7] = Lipophilicity by shake flask method; assay type: physicochemical; conditions: 1-octanol / phosphate buffer, n = 4
In short: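 The [11C]-labelled test compound was partitioned between 1-octanol and freshly prepared phosphate buffer by shake flask, and the result expressed as log Poct/water.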

[8] = Stability in ethanol–saline formulation; assay type: physicochemical; conditions: 5% ethanol–saline formulation, sterile conditions, 4 h, n = 4
In short: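 The stability of the [11C]-labelled test compound was checked by reverse-phase HPLC with photodiode-array and sodium iodide radioactivity detectors.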

brain MT [9] = test: microPET imaging in rats; assay type: in vivo; conditions: male Sprague—Dawley rats, n = 2
In short: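 Anaesthetised Sprague–Dawley rats (n = 2) were transmission-scanned on a Trifoil PET/CT. The [11C] tracer (100 ± 20 μCi) was injected into the tail vein and acquired for 60 min. Reconstruction used attenuation correction, Fourier rebinning and filtered back-projection, and images were summed over 0–60 min.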

[10] = 30 min, MPC-6827 5 mg/kg iv 20 min prior to radioligand, n = 3

NOP, sequence (P41146 whole entry): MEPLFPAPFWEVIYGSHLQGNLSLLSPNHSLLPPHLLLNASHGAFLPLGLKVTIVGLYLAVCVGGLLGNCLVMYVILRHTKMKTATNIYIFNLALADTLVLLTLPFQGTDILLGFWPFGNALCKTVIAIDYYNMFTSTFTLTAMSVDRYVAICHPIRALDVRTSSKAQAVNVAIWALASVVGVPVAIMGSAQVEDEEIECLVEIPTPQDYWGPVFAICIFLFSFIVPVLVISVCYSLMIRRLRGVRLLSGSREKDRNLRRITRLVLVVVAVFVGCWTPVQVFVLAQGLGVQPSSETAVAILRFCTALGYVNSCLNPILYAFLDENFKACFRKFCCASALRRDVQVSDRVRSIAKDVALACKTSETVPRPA
H1, sequence (P35367 whole entry): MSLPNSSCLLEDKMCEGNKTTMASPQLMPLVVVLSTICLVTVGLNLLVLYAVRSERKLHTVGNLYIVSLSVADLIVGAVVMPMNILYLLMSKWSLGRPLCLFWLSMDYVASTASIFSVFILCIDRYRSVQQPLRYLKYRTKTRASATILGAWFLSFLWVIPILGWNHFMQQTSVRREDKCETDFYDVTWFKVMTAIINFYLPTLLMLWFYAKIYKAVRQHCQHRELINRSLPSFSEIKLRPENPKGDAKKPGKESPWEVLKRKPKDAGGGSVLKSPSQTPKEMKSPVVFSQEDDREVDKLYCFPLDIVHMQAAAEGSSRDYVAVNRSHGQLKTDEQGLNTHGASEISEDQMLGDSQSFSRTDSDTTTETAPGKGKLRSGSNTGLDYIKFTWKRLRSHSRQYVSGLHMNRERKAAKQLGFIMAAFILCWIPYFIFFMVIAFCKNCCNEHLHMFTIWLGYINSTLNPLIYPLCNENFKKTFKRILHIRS
oxytocin, sequence (P30559 whole entry): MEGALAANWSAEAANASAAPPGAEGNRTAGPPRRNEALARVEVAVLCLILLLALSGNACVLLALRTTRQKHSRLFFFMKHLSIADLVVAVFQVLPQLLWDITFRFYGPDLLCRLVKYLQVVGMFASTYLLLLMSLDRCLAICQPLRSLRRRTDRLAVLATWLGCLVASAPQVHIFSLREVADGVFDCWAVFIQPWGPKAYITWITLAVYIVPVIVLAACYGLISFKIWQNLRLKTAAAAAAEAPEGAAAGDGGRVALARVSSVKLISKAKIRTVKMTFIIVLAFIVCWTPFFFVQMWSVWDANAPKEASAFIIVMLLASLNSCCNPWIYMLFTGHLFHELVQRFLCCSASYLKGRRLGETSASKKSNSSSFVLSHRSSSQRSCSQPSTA
HERG, sequence (Q12809 whole entry): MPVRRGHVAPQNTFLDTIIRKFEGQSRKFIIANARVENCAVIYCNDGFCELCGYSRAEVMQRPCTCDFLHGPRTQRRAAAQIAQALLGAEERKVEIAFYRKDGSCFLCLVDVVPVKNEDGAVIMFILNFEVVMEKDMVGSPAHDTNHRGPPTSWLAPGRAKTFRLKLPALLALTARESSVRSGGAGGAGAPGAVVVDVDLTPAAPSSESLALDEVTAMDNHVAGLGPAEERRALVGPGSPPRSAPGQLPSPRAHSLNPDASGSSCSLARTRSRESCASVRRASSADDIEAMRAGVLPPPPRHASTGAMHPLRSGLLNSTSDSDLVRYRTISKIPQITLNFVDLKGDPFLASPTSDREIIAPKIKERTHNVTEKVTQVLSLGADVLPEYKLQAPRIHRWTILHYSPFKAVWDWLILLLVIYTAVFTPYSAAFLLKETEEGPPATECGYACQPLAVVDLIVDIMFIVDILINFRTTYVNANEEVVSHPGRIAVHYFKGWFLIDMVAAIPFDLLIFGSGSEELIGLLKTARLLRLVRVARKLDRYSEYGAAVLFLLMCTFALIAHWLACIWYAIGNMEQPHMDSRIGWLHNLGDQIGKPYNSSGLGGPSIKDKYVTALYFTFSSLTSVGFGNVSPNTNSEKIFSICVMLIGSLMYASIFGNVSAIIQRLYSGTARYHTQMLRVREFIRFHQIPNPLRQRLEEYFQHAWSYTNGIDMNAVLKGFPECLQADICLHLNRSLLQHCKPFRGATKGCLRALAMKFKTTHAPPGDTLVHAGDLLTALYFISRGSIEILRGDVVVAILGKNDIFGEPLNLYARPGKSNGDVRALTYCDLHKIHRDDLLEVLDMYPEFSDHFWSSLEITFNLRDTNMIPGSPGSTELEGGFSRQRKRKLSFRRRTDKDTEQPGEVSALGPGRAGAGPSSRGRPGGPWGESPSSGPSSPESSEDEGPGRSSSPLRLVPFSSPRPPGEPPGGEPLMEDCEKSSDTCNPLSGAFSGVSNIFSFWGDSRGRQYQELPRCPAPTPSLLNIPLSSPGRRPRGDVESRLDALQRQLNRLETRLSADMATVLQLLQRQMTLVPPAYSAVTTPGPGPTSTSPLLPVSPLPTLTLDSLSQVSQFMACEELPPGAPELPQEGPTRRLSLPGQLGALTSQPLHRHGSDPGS
SERT, sequence (P31645 whole entry, species assumed): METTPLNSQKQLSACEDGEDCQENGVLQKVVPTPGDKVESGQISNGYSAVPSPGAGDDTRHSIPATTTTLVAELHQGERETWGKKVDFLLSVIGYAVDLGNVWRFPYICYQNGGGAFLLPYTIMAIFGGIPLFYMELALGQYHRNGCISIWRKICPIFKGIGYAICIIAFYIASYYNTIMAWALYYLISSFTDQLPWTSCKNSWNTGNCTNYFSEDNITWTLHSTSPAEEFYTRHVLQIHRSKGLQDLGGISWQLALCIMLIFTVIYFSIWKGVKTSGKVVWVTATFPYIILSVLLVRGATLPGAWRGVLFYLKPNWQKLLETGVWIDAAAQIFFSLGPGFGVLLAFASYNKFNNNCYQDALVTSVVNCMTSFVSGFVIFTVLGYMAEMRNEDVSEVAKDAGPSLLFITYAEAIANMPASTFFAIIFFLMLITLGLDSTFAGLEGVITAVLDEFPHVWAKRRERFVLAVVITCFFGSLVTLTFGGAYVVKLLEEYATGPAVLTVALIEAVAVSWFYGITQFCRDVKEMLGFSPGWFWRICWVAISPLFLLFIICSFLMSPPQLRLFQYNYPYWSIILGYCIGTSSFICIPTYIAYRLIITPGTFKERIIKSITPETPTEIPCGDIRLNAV
σ2, sequence (Q5BJF2 whole entry): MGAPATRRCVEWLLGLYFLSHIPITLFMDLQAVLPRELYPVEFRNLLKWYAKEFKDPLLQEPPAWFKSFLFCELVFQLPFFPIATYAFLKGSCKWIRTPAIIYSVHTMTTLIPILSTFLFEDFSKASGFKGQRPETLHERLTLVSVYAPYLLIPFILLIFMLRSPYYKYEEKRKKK
MDR1, sequence (P08183 whole entry, species assumed): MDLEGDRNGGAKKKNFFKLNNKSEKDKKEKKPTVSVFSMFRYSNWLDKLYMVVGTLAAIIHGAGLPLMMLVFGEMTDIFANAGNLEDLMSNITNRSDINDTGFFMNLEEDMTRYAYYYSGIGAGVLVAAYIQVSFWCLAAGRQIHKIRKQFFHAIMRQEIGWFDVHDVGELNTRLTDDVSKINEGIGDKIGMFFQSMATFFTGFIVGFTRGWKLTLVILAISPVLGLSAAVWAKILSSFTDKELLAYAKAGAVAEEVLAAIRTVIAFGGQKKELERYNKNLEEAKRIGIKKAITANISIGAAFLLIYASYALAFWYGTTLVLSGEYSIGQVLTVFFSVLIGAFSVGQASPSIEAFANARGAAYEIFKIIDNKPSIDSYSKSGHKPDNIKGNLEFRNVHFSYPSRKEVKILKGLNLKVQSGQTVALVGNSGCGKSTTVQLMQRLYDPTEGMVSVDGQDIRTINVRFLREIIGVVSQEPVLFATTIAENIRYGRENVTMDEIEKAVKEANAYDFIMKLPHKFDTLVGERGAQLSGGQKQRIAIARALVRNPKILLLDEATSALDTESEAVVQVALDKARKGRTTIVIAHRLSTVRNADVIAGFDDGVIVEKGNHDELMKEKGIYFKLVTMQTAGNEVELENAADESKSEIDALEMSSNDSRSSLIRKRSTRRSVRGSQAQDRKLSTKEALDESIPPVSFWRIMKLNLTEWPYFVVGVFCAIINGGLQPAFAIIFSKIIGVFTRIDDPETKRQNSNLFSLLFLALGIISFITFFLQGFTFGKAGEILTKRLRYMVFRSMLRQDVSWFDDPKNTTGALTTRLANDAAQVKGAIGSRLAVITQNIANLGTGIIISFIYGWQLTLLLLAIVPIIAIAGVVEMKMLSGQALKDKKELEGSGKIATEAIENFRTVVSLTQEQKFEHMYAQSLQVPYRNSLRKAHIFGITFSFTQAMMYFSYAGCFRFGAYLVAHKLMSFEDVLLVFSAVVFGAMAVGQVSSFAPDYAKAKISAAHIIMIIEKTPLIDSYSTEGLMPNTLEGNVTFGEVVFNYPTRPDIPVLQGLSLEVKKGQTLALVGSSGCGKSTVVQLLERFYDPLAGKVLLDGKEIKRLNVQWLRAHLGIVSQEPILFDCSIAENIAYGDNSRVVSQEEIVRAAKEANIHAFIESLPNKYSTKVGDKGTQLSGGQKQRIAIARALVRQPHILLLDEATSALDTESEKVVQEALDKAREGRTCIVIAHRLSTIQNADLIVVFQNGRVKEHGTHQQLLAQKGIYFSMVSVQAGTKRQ
KOP, sequence (P41145 whole entry): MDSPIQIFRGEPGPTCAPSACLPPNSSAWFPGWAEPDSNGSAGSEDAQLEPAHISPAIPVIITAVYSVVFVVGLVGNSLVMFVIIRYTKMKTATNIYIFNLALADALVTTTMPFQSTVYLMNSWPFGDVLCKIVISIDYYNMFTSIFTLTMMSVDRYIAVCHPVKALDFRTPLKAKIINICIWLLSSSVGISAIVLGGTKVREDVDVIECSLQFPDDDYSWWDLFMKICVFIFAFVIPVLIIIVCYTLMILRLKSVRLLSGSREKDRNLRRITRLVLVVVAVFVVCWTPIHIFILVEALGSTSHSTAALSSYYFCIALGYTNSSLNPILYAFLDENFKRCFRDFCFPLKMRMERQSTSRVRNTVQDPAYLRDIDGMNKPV

## COc1ccc(N(C)c2nc(C)nc3ccccc23)cc1 [MPC-6827]
NOP
  Ki: > 10 µM
5-HT1A-1E
  Ki: > 10 µM
β1–3
  Ki: > 10 µM
Na + channel
  Ki: > 10 µM
Ca+ channel
  Ki: > 10 µM
SERT
  Ki: > 10 µM
[1]
  plasma binding: 98.2%
NK (neurokinin)
  Ki: > 10 µM
[2]
  Ki: > 10 µM
DOR
  Ki: > 10 µM
mGluR
  Ki: > 10 µM
VMAT 1,2
  Ki: > 10 µM
[3]
  safety in human subjects: proven to be safe
M (muscarinic)
  Ki: > 10 µM
Cancer animal models
  tumor growth in cancer animal models: suppression of tumor growth
5-HT3-7
  Ki: > 10 µM
NT (neurotrophin)
  Ki: > 10 µM
KA (kainate)
  Ki: > 10 µM
CB1, CB2
  Ki: > 10 µM
A (adenosine)
  Ki: > 10 µM
NMΔA
  Ki: > 10 µM
α2A-2C
  Ki: > 10 µM
5-HT2A-2C
  Ki: > 10 µM
MDR1
  Ki: > 10 µM
smoothened
  Ki: > 10 µM
oxytocin
  Ki: > 10 µM
α1A-1C
  Ki: > 10 µM
DAT
  Ki: > 10 µM
H1
  Ki: > 10 µM
KOP
  Ki: > 10 µM
HERG
  Ki: > 10 µM
PKC
  Ki: > 10 µM
PBR
  Ki: > 10 µM
D1-D5
  Ki: > 10 µM
GABA
  Ki: > 10 µM
[4]
  Ki: > 10 µM
NET
  Ki: > 10 µM
AMPA
  Ki: > 10 µM
I
  Ki: > 10 µM
BZP (benzodiazepine)
  Ki: > 10 µM
σ2
  Ki: > 10 µM

## Cc1nc(N(C)c2ccc(O[11CH3])cc2)c2ccccc2n1 [[^11C]MPC-6827]
Brain MT [5]; athymic nude male mice, n = 3, 0–60 min
  BBB penetration and brain retention (microPET): penetrates the BBB and shows excellent retention in mouse brain
Brain MT [5]; blocking with 5 mg/kg MPC-6827, mice
  radioligand binding in thyroid or salivary gland during blocking (microPET): displaced
Brain MT [5]; iv 5 mg/kg unlabeled MPC-6827, n = 3
  blocking of brain activity (microPET): substantially blocked
[6]
  time of peak brain activity: 5 min
MT; [10]
  specific binding in brain: 70%
  specific binding in heart: 16%
  specific binding in lungs: 30%
  specific binding in muscles: 60%
  specific binding in pancreas: 20%
MT; 30 min, regions other than brain, muscles, spleen, lungs, pancreas, heart
  specific binding in the rest of the tested regions: no significant specific binding
MT; blocking with cold MPC-6827, mice
  displacement of kidney and liver binding: not displaced
MT; brain vs muscle, Figure 1B
  ratio of specific to nonspecific binding in brain relative to muscle: 10 times
[7]
  log Poct/water: 3.8
[8]
  stability in formulation: stable
Brain MT [9]
  BBB penetration and brain retention (microPET): BBB penetration and excellent retention
